High-throughput results as filed in PubChem BioAssay.
Compounds with a hit are over-represented: about 4.2% of the library has one in this group of screens.
KCNQ1 act: potentiators or activators of human KCNQ1 potassium channel; P51787; CHO-K1 KCNQ1, thallium flux FluxOR fluorescence; active compounds read high; B-score at 10 µM; 310,000 compounds, 0.35% hits;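 active = fluorescence ratio B-score, a plate-corrected score, at least three library SD, with initial intensity B-score within 5 SD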
Target sequence (P51787 whole entry, looked up): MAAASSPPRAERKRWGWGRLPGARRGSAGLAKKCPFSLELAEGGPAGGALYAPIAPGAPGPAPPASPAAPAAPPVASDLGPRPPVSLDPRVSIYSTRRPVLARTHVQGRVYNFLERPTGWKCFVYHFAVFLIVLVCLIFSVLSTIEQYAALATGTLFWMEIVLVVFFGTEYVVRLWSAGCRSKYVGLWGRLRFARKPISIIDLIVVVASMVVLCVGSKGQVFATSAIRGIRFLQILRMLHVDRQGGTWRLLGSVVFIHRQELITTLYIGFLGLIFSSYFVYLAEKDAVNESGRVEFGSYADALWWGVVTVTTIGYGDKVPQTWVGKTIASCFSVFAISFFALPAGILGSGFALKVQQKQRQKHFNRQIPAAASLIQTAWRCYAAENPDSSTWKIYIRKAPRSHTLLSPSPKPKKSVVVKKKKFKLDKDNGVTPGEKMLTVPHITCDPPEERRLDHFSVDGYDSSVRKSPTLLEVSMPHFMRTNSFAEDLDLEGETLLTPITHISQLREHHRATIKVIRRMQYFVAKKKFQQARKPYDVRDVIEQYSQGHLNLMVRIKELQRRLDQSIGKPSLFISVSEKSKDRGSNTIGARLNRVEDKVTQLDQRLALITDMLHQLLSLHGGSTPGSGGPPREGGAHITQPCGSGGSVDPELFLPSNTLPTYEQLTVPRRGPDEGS
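System: CHO-K1 cells stably expressing KCNQ1 / Medium: assay buffer for compound exposure, DMSO matched across wells / Reagent: thallium- and potassium-containing depolarizing buffer / Compound: one concentration, matched DMSO / Incubation: 20 min compound pretreatment at room temperature / Measured by: kinetic FluxOR fluorescence, 10 s baseline plus 110 s post-stimulus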
hERG protect: compounds protecting human hERG from proarrhythmic drug block; AID 1511; CHO-hERG, FluxOR thallium flux, dofetilide IC70 present; Q12809; 310,000 compounds, 0.51% hits; activation (rescue from dofetilide block), less the hit threshold, % at 10 µM;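 active = activation above the mean of controls blocked by dofetilide plus 5 SD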;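 note: thallium influx through hERG after potassium depolarization seen as dye fluorescence rise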
KCNQ1 block: human KCNQ1 channel inhibition. P51787. CHO-K1 KCNQ1, FluxOR thallium flux fluorescence; active compounds read high. B-score at 10 µM. 310,000 compounds, 1.3% hits. AID 2642;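 active = compounds whose thallium flux B-score, printed positive for inhibition, exceeds three library SD while starting fluorescence stays within three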;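 note: channel opened by potassium depolarization with thallium stimulus after 20 min compound exposure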
SUMO Mot1 rescue: blocks SUMOylation pathway, rescuing yeast Mot1-301 growth; 320,000 compounds, 1% hits; AID 2716; growth rescue, % at 18.8 µM; S. cerevisiae Mot1-301 growth rescue, ATP luminescence, 38.5C; percent above DMSO median, 100 means doubled;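 active = every valid replicate shows activation above 250% relative to neutral control wells; inactive = the rest, any valid replicate at or below 250%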
KCC2 mod: modulators of human KCC2 chloride dependent transport. 190,000 compounds, 2.2% hits. B-score of Tl+ flux slope (higher = more flux/activation; lower = inhibition) at 10 µM. AID 1456. KCC2 cells, thallium flux FluoZin-2 fluorescence;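 active = thallium flux slope and its plate-corrected score both differing from the plate sample mean at a set confidence after two filtering rounds, in either direction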;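 note: slope of fluorescence scaled to starting intensity during 10 to 20 s after thallium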
AI-2 QS mod: modulates the Vibrio harveyi AI-2 quorum sensing system | 300,000 compounds, 0.4% hits | Vibrio harveyi JMH597 AI-2 luminescence/OD600 ratio, 9 h; active compounds read low; strain lacks LuxN and CqsS sensors; 0 = neutral-control median | activity change, % at 7.5 µM | AID 2094; in the data active = activity change below about -75%, passing the limit was not always enough; inconclusive = no clear call, values can overlap the other calls;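 note: luminescence divided by OD600 gain over 9 h not by final OD600 alone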
KCC2 sec1: KCC2 (human) modulation, secondary assay; shares compounds with KCC2 mod; HEK293-KCC2, thallium flux, FluoZin2 fluorescence; active compounds read high; normalised thallium flux (F/F0 slope) at 10 µM; 3,700 compounds, 15% hits; AID 1713;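 active = thallium flux slope above the same plate's solvent-only control mean plus 3 SD; inconclusive = the two replicate wells disagree; inactive = no significant difference from solvent-only control wells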
KCC2 bumet counter: bumetanide-insensitive thallium flux in KCC2 cells with ouabain, counter-screen; shares compounds with KCC2 mod; HEK293-KCC2 + bumetanide/ouabain, thallium flux FluoZin2; active compounds read high; normalized thallium flux at 10 µM; 3,700 compounds, 49% hits;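 active = thallium entry rate above the same plate's blocked-transporter control wells by more than 3 SD; inconclusive = the two repeat wells disagree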;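 note: raw slope of fluorescence over initial fluorescence between 10 and 20 s after thallium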
KCC2 sec2: KCC2 (human) modulation, second secondary assay; normalized thallium flux at 10 µM; HEK293-KCC2, thallium flux FluoZin2 fluorescence; actives lie on both sides; F/F0 rise rate, 10–20 s post-thallium; shares compounds with KCC2 mod; 3,700 compounds, 23% hits;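 active = thallium flux slope more than 3 SD above or below the plate's solvent-only control mean, mostly below; inconclusive = the two repeat wells disagreed; inactive = no significant shift from solvent-only controls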
HEK counter1: parental HEK flux effect, counter-screen; shares compounds with KCC2 mod; HEK293 parental cells, thallium flux FluoZin2, ouabain; baseline-ratio fluorescence slope, 10–20 s after thallium; thallium flux rate (normalised fluorescence) at 10 µM; 3,700 compounds, 46% hits; AID 1716;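 active = thallium flux rate significantly above the same plate's solvent-only control wells, beyond their mean plus 3 SD; inconclusive = the two replicate wells gave conflicting results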
KCC2 ouabain: modulates human KCC2 on retest with ouabain. shares compounds with KCC2 mod. HEK293-KCC2, thallium flux FluoZin2 fluorescence; bidirectional: low = inhibitor, high = activator. raw Tl+ flux slope (below DMSO = inhibition, above = activation) at 10 µM. 3,700 compounds, 48% hits. AID 1717;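 active = thallium flux slope beyond 3 SD from same-plate DMSO control mean in most replicates, usually higher, sometimes lower; inconclusive = repeat tests gave conflicting results; inactive = no significant difference from controls in most replicates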;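 note: slope of initial-normalized fluorescence between seconds 10 and 20 after thallium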
HEK counter2: counter-screen for KCC2 modulators: effect in parental HEK293 cells | 3,700 compounds, 33% hits | thallium flux slope at 10 µM | thallium flux FluoZin-2 fluorescence slope | AID 1718 | shares compounds with KCC2 mod;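 active = thallium flux slope above the same plate's solvent-control mean plus 3 SD in both duplicate wells; inconclusive = duplicate wells that disagreed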;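 note: run without ouabain in cells lacking the KCC2 cotransporter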
Hits are given with their value; n = inactive; u = inconclusive; x = not tested or not shown.

SMILES	KCNQ1 act	hERG protect	KCNQ1 block	SUMO Mot1 rescue	KCC2 mod	AI-2 QS mod	KCC2 sec1	KCC2 bumet counter	KCC2 sec2	HEK counter1	KCC2 ouabain	HEK counter2
CCC(CC)C1C(C#N)=C(N)Oc2c1c(=O)oc1ccccc21 (centres undefined)	n	n	n	x	n	n	x	x	x	x	x	x
CC(C)C[C@H](NC(=O)[C@@H]1CCCN1C(=O)[C@@H](N)Cc1ccc(O)cc1)C(=O)NCC(N)=O	n	n	n	n	-3.1	n	u	0.0057	n	u	n	n
O=C1/C(=C\c2ccccc2)C2OCC=C3CN4CCC56c7ccccc7N1C5C2C3CC46 (centres undefined)	n	n	n	n	n	n	x	x	x	x	x	x
CCN(CC)c1ccc(CNCCc2ccccc2F)cc1	n	n	n	n	n	n	x	x	x	x	x	x
CCN(CC)CCCN=Cc1c(O)n(CCc2ccc(OC)c(OC)c2)c(=O)[nH]c1=O	n	n	n	n	-6.2	n	n	n	n	u	n	u
Cc1cc(/C=C2\C(=O)NC(=O)N(c3ccc(Cl)cc3)C2=O)c(C)n1-c1sc2c(c1C#N)CCCC2	n	n	n	n	n	n	x	x	x	x	x	x
O=C1C2CCCN2C(c2cccnc2)N1c1ccc(Cl)cc1 (centres undefined)	n	n	n	n	n	n	x	x	x	x	x	x
Cc1nc2cc(C(F)(F)F)ccc2n1C1CCN(Cc2nnnn2Cc2ccc3c(c2)OCO3)CC1	n	n	n	n	-4.7	n	n	n	u	n	u	n
CCC(C)n1c(O)c(C=Nc2cccc(C(F)(F)F)c2)c(=O)[nH]c1=S (centres undefined)	n	n	n	n	n	n	n	0.018	n	0.019	0.025	0.015
O=C1C2CCCN2C(c2cccnc2)N1c1nccs1 (centres undefined)	n	n	n	n	3.2	n	n	u	n	n	n	n
N=Cc1c(O)n(-c2ccc(C34CC5CC(CC(C5)C3)C4)cc2)c(=O)[nH]c1=O	n	n	n	n	n	n	x	x	x	x	x	x
CCCCn1c(O)c(/C=C/C=Nc2ccccc2)c(=O)[nH]c1=O	n	n	n	n	-4.7	n	0.0026	-0.0018	0.025	0.0019	0.0084	0.007
CCCC(=O)OCC[N+](C)(C)C	n	n	n	n	4.9	n	u	n	n	n	n	n
Cc1nn(CC(=O)N2CCC3(CC2)OCCO3)c(=O)c2cc3ccccc3n12	n	n	n	n	x	n	x	x	x	x	x	x
COC(=O)C1=C(c2ccc(F)cc2F)C[C@@H]2CC[C@H]1N2C(=O)NCCOc1ccccc1Cl	x	x	x	n	x	x	x	x	x	x	x	x
CCOC(=O)CC(NC(=O)C(Cc1ccc(N(CCCl)CCCl)cc1)NC(C)=O)C(=O)OCC (centres undefined)	n	n	n	n	n	n	x	x	x	x	x	x
COc1cccc(-n2c(-c3ccoc3)nc3ccccc3c2=O)c1	n	n	n	n	x	n	n	n	n	n	n	n
CC(C)CC(NC(=O)C1CCCCC1)C(=O)N1CCC2(CC1)OCCO2 (centres undefined)	n	n	n	n	x	n	x	x	x	x	x	x
COC(=O)C1=CO[C@@H](C)[C@H]2CN3CC[C@]4(C(=O)Nc5ccccc54)[C@@H]3C[C@H]12	n	n	n	n	x	n	x	x	x	x	x	x
Oc1ccc(CC2(N3CCCC3)CCCCC2)cc1	n	7.7	n	n	x	n	x	x	x	x	x	x
CCN(CC)c1ccc(N=Cc2c(O)n(CCc3ccc(OC)c(OC)c3)c(=O)[nH]c2=O)cc1	n	n	n	n	n	n	x	x	x	x	x	x
COc1cc(N2CCOCC2)ccc1C=C1C(=O)NC(=O)NC1=O	n	n	n	n	n	n	x	x	x	x	x	x
C[C@]12CCC(=O)C[C@H]1CC[C@@H]1[C@@H]2CC[C@]2(C)[C@@H](O)CC[C@@H]12	x	x	x	n	x	x	x	x	x	x	x	x
COCCNC(=O)c1c(NC(=O)c2ccc(Br)o2)n(Cc2ccccc2)c2nc3ccccc3nc12	n	n	n	830	n	n	x	x	x	x	x	x
CNC(C(=O)c1ccccc1)C(OC)c1ccc(C)cc1 (centres undefined)	n	n	n	n	n	n	x	x	x	x	x	x
SMILES	KCNQ1 act	hERG protect	KCNQ1 block	SUMO Mot1 rescue	KCC2 mod	AI-2 QS mod	KCC2 sec1	KCC2 bumet counter	KCC2 sec2	HEK counter1	KCC2 ouabain	HEK counter2
CN(C)S(=O)(=O)c1cc(NC(=O)COC(=O)Cc2ccccc2)ccc1Cl	n	n	6	n	n	n	x	x	x	x	x	x
O=C(COc1ccc(Cl)cc1Cl)N1CCN(C/C=C/c2ccccc2)CC1	n	n	n	n	-6.8	n	n	n	n	n	n	n
CC(C)c1oc(=O)cc2c1[C@@H](O)[C@H]1OC(=O)[C@@]3(C)C[C@@H](O)[C@@H](O)[C@@]2(C)C13 (some centres undefined)	n	n	n	n	5.5	n	n	n	n	u	n	n
O=c1[nH]c(O)c(/C=C2/C=CC(c3cc(Cl)ccc3Cl)=N2)c(=O)[nH]1	n	7.2	n	n	x	n	x	x	x	x	x	x
O=C(c1cc(C(=O)NCc2ccc(Cl)cc2)c(=O)n(Cc2ccc(Cl)cc2)c1)c1cc(F)ccc1O	n	n	n	n	n	n	x	x	x	x	x	x
CCOC(=O)C(O)(c1ccc(N(C)C(=O)c2ccc(Cl)c(Cl)c2)cc1)C(F)(F)F (centres undefined)	n	n	n	n	n	n	x	x	x	x	x	x
O=c1[nH]c(=S)n(Cc2ccco2)c(O)c1C=NCc1cccs1	n	n	n	n	-3.2	n	n	n	u	n	0.02	n
O=c1[nH]c(=O)n(Cc2ccc(F)cc2)c(O)c1C=NCc1cccnc1	n	n	n	n	4.4	n	n	n	n	n	n	n
CSc1ncc(Cl)c(C(=O)O)n1 (tested in a mixture with another compound)	n	n	n	n	n	n	x	x	x	x	x	x
CNc1cc(Cl)c2nonc2c1[N+](=O)[O-]	n	n	10	x	-4.6	-90	n	0.007	u	n	n	n
C/C(=N\NC(=O)c1ccccc1O)c1c(O)n(C2CCCCC2)c(=O)[nH]c1=O	n	n	6	n	x	n	x	x	x	x	x	x
COCCCNC(=O)c1c(NC(=O)c2ccco2)n(Cc2ccccc2)c2nc3ccccc3nc12	n	n	n	n	x	n	x	x	x	x	x	x
